# Screens: PubChem BioAssay, Johns Hopkins Ion Channel Center
# KCNQ1 pot: potentiators or activators of human KCNQ1 potassium channel; P51787; 0.35% of 310,000 active; CHO-K1 KCNQ1, thallium flux FluxOR fluorescence; active compounds read high; B-score at 10 µM;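 active means fluorescence ratio B-score, a plate-corrected score, at least three library SD, with initial intensity B-score within 5 SD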
# Target sequence (P51787 whole entry, looked up): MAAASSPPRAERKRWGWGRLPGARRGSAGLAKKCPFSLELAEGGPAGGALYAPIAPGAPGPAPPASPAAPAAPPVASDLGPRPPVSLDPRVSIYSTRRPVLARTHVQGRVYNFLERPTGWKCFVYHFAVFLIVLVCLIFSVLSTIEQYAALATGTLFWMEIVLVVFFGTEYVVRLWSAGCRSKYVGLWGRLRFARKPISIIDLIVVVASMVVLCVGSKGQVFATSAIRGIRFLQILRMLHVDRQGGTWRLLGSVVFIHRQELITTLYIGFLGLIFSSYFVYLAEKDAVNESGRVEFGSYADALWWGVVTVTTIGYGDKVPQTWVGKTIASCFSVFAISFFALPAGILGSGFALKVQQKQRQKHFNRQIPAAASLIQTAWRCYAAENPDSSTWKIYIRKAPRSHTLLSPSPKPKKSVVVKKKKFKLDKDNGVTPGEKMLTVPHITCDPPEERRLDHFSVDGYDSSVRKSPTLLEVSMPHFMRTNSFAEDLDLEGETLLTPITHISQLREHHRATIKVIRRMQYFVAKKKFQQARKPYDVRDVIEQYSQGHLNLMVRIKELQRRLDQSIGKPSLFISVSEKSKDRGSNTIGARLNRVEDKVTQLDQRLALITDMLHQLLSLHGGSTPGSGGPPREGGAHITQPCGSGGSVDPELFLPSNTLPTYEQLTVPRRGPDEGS
#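 assay system = KCNQ1-transfected CHO-K1 cells | medium = assay buffer with matched DMSO | probe or stimulus = depolarizing K+/Tl+ stimulus, K2SO4 and Tl2SO4 each 12.5 mM in 5x stock | dosing = single dose | incubation = dye 90 min, compound 20 min, room temperature | detection = kinetic FluxOR fluorescence, 10 s baseline plus 110 s post-stimulus | evaluation = ratio B score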
# KCNK9 inh: human KCNK9 channel inhibition. HEK293 KCNK9, FluxOR thallium flux fluorescence; active compounds read low. AID 488922. B-score at 10 µM. 1.2% of 310,000 active;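 active means ratio B-score over 3 SD below the library mean, with starting fluorescence within 5 SD of its mean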;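 further: negative B-score means less thallium flux so channel inhibition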
# KCNQ1 inh: human KCNQ1 channel inhibition. 1.3% of 310,000 active. CHO-K1 KCNQ1, FluxOR thallium flux fluorescence; active compounds read high. B-score at 10 µM. P51787;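 active means compounds whose thallium flux B-score, printed positive for inhibition, exceeds three library SD while starting fluorescence stays within three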;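 further: channel opened by potassium depolarization with thallium stimulus after 20 min compound exposure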
# hERG protect: hERG (human) protection from proarrhythmic block. Q12809. CHO-hERG, FluxOR thallium flux, dofetilide IC70 present. activation (rescue from dofetilide block), less the hit threshold, % at 10 µM. 0.51% of 310,000 active. AID 1511;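 active means activation above the mean of controls blocked by dofetilide plus 5 SD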;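 further: thallium influx through hERG after potassium depolarization seen as dye fluorescence rise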
# KCNK3 block: human KCNK3 channel inhibition, primary screen; CHO-KCNK3 thallium flux, FluxOR fluorescence; active compounds read low; B-score at 10 µM; 0.84% of 340,000 active; AID 602410;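 active means B-score under library mean minus 4 SD, starting fluorescence ratio at most library mean plus 5 SD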;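 further: more negative B-score means stronger inhibition of thallium flux through KCNK3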
# Kir21 block: blocks the mouse Kir2.1 inward-rectifier potassium channel; HEK293-Kir2.1, FluxOR thallium flux fluorescence; active compounds read low; B-score at 10 µM; 0.85% of 310,000 active;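 active means fluorescence ratio B-score at or below minus 3 SD of library scores, with starting-brightness B-score within 2 SD, cut at about -4.2 in these data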;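 further: channel flux triggered by added potassium and thallium sulfate stimulus; B-score of peak minus minimum fluorescence over baseline after thallium stimulus; more negative B-score means stronger Kir2.1 block with less thallium influx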
# * hit, by the source's call; i = inactive; / = not tested or not shown; ! = a repeat was not active. Sampled rows, rich in hits. Any-hit rate of the full collection: about 3.7%.
SMILES,KCNQ1 pot,KCNK9 inh,KCNQ1 inh,hERG protect,KCNK3 block,Kir21 block
O=C(COc1ccc2c(-c3ccccc3)cc(=O)oc2c1)Nc1cccnc1,i,i,i,-9,i,1.3
O=C(CCl)N1CCCC1c1ccc2c(c1)OCCO2 (configuration not stated),i,i,i,-2,i,-0.1
Nc1nc(Oc2ccc(F)cc2)c(Br)c(=O)[nH]1,i,i,i,-9,i,2
Cc1ccc(C(=O)N/C(=C\c2ccc(-c3ccc(Cl)cc3)o2)C(=O)NCCCN(C)C)cc1,i,i,i,-23,i,-5.3*
CCC(C(=O)OCC(=O)Nc1c(Cl)cccc1Cl)c1ccccc1 (configuration not stated),i,i,i,-6,i,-6.9*
O=C(Nc1nc2n(n1)C(c1ccccc1)CC(c1ccc(Cl)cc1)N2)c1ccco1 (configuration not stated),i,-6.9*,i,-4,i,-0.04
CN1CCC(=C(c2ccccc2)c2ccc(Br)cc2)CC1,i,i,i,-18,i,-8.6*
CC(=O)Nc1ccc(C2=NN(c3ccccc3)C(c3ccccc3)C2)cc1 (configuration not stated),i,-6.7*,i,-1,i,0.01
CS/C(=N\S(=O)(=O)c1ccc(Cl)cc1)c1ccccc1,i,i,i,-3,i,-5.3*
CCc1ccccc1NC(=O)c1ccc(OCc2c(C)noc2C)cc1,/,/,/,/,i,/
N#Cc1ccc(C(=O)N2CCC3CC2c2cc(-c4ccccc4)ccc23)cc1 (configuration not stated),/,/,/,/,i,/
COc1ccc([N+](=O)[O-])cc1NC(=O)C(C)c1ccccc1 (configuration not stated),i,i,i,0,i,0.68
CC1CCC(NS(=O)(=O)c2ccc(Cl)nc2)CC1 (configuration not stated),i,i,i,-7,i,-0.16
O=C(Cc1ccc(F)cc1)Nc1ccccc1N1CCCC1,i,i,i,-9,i,-5.4*
COc1cccc(OC)c1/C(O)=C(\C#N)c1nc2ccccc2[nH]1,i,-7.7*,i,-3,i,0.91
O=C(c1ccc(-n2cccn2)cc1)N1CCN(c2ncccc2C(F)(F)F)CC1,i,i,i,0,i,0.45
Cc1cc(Br)ccc1NC(=O)CNC(=O)c1cnn(C)c1,/,/,/,/,i,/
O=C(NCc1ccccc1Cl)C1CCC(CNc2nc(=S)[nH]c3ccccc23)CC1 (configuration not stated),i,i,i,5.6*,i,1.4
CCN(CC)c1ccc(S(=O)(=O)N2CCOCC2)cc1NC(=O)CSC(=S)N1CCCC1,i,i,i,-9,i,-0.5
S=c1[nH]nc(-c2cccs2)n1C1CCCCC1,i,i,i,-9,i,-3
N#C/C(=C\c1ccc(O)c([N+](=O)[O-])c1)c1nc2ccccc2s1,i,i,6*,-9,i,0.72
COc1cc2c(cc1Cl)/C(=C\CCN(C)C)c1ccccc1S2,i,i,i,-16,i,-11*
CCOC(=O)N1CCN(C(=O)c2ccc3c(=O)n(Cc4ccc(Cl)cc4)c(=S)[nH]c3c2)CC1,i,i,i,-13,i,0.35
CCOC(=O)C(Oc1ccc2c(-c3ccccc3)cc(=O)oc2c1C)c1ccccc1 (configuration not stated),i,i,i,-14,i,-0.38
CCOc1ccc(S(=O)(=O)NCCC(=O)N(C)Cc2cccs2)cc1,/,/,/,/,i,/
SMILES,KCNQ1 pot,KCNK9 inh,KCNQ1 inh,hERG protect,KCNK3 block,Kir21 block
O=C(c1cccc(C(F)(F)F)c1)C1CCCN(Cc2ccc(OCCO)cc2)C1 (configuration not stated),i,i,i,-6,i,1.7
CN1CCN(c2ccc(NC(=O)c3ccc(Br)o3)cc2)CC1,13*,i,i,1,i,-0.24
COc1cccc(OC)c1OCCCCCc1c(C)n[nH]c1C,i,i,i,-8,i,-4.5*
Cc1ccc(NC(=O)C2CC(O)CN2C(=O)OCc2ccccc2)c(C)c1 (configuration not stated),i,i,i,-6,i,1.1
CCCCc1c(O)nc(SCC(=O)N2CCCCC2)n(-c2ccccc2C)c1=O,i,i,i,9.8*,i,-0.07
COc1ccc(C2CC(c3ccccc3)=NN2c2ccc(C(N)=O)cc2)cc1 (configuration not stated),i,i,10*,-8,i,-0.04
O=C(c1ccccc1)c1cc([N+](=O)[O-])ccc1N1CCOCC1,i,i,i,-5,i,-1.3
COc1ccccc1-n1c(-c2ccccc2)c[n+]2c1CCc1ccccc1-2,i,-7.8*,9*!,-20,-9.5*!,-14*
c1ccc2c(Nc3ccc(N4CCOCC4)cc3)nc(N3CCOCC3)nc2c1,i,i,i,0,i,0.38
COc1ccc(N2CCN(C(=O)NC(=O)c3ccccc3)CC2)cc1,i,i,i,-5,i,-0.58
COc1ccc(C2=NO[C@@](CC(=O)O)(C(=O)Nc3ccc4c(c3)OCCO4)C2)cc1,i,i,i,0,i,0.1
Cc1nc(C)c(-c2ccc(SCc3ccccc3C)nn2)s1,i,-7.9*,i,-6,i,-1.4
O=C(NCC1CCCO1)c1cc2c([nH]c3ccccc32)c(-c2cccc(Br)c2)n1 (configuration not stated),i,i,11*,-40,i,1
O=C(Nc1ccccc1Cl)C1C2CCC3C(CCC21)C3(Cl)Cl (configuration not stated),i,i,i,-3,i,0.24
O=C(NCCN1CCOCC1)c1cn(-c2ccccc2)nc1-c1cccs1,i,i,i,-14,i,2.4
Cc1ccc(-n2cccc2/C=C2/C(=N)N3C(=NC2=O)SN=C3S(C)(=O)=O)cc1,i,i,10*,-22,i,1.6
CCCc1cc(-c2nc(N)ncc2-c2ccc3c(c2)OCCCO3)c(O)cc1OC,i,i,7*,-14,i,1.6
Cc1ccc(NCC2(N=Cc3ccccc3)OC(CO)C(O)C2O)cc1 (configuration not stated),/,/,/,/,i,/
O=C1c2cccc3c(N4CCCCC4)ccc(c23)C(=O)N1c1ccccn1,i,-7.6*,8*,-20,i,-0.67
CCSC1=C(C#N)C(c2ccccc2Cl)C(C(=O)c2cccs2)C(O)(C(F)(F)F)N1 (configuration not stated),i,i,i,-19,i,-1.5
